The values below come from ChEMBL document CHEMBL2029301, “Development of a series of 3-hydroxyquinolin-2(1H)-ones as selective inhibitors of HIV-1 reverse transcriptase associated RNase H activity” (Bioorg Med Chem Lett, 2012).

Active and inactive are the calls of the source. The rule behind the calls is not given here. Some results are limits rather than exact numbers.

For orientation: IC50 means the concentration needed to halve the response being measured. A high value points to lower potency. The term EC50 denotes the midpoint of the concentration-response curve. In general, CC50 refers to the concentration that lowers cell viability or growth by half. Lower therefore signals harm at low concentration.

In series [1] the target is T1, Human immunodeficiency virus type 1 reverse transcriptase (Human immunodeficiency virus 1, UniProt Q72547). Description: Inhibition of HIV1 reverse transcriptase RNase H activity.
Series [2] concerns Human immunodeficiency virus 1. Description: Antiviral activity against HIV1 infected in MT4 cells assessed as inhibition of virus-induced cytopathic effect. Format: functional, organism-based. The note with it: Human immunodeficiency virus 1, MT4. On the technique in general: Damage to the host cells serves as the signal in cytopathic effect assays.
A short description of series [3]: Cytotoxicity against human MT4 cells. Type of series: cell-based.
Series [4] has as its target T1, Human immunodeficiency virus type 1 reverse transcriptase. Put plainly: Inhibition of HIV1 reverse transcriptase associated RNA dependent polymerase activity. The gist of the method: (§1)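 Mg-dependent HIV-1 integrase and RT RNA-dependent DNA polymerase activities measured in vitro, with compounds tested at concentrations up to 250 µM.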
In series [5] the target is Human immunodeficiency virus type 1 integrase (Human immunodeficiency virus 1, UniProt Q7ZJM1). Description: Inhibition of HIV1 integrase. In short, it runs like this: as §1
Chain of Human immunodeficiency virus type 1 integrase (Q7ZJM1 whole entry): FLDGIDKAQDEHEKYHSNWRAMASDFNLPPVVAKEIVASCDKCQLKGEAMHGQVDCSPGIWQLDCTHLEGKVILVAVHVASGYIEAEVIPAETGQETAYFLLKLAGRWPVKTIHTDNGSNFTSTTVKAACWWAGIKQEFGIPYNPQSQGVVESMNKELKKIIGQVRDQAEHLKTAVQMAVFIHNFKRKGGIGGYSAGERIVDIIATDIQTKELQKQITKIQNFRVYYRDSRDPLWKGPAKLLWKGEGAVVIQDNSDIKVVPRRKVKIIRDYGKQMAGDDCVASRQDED
In series [6] the target is Human immunodeficiency virus type 1 reverse transcriptase (Human immunodeficiency virus 1) (UniProt Q72547). Description: Inhibition of HIV1 reverse transcriptase RNase H activity assessed as remaining activity at 100 uM. The gist of the method: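 In vitro HIV-1 RT-associated RNase H activity measured with compound at 100 µM, expressed as percentage of remaining enzyme activity.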

For series [7], the system named is Human immunodeficiency virus 1. Put plainly: Binding affinity to HIV1 Reverse transcriptase RNase H domain p15 assessed as intrinsic fluorescence quenching at 100 uM by fluorimetry. In short, it runs like this: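 Recombinant isolated HIV-1 RT RNase H domain (p15) excited at 290 nm to maximise the tryptophan signal. Ligand binding at the active site is read as quenching of intrinsic fluorescence. HTHI (2-hydroxy-1,2,3,4-tetrahydroisoquinoline-1,3-dione) serves as positive control.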

The target in series [8] is Human immunodeficiency virus type 1 reverse transcriptase (Human immunodeficiency virus 1) (UniProt Q72547). Description: Selectivity ratio of IC50 for HIV1 reverse transcriptase associated RNA dependent polymerase activity to IC50 for reverse transcriptase Rnase H activity.
For series [9], the system named is Human immunodeficiency virus 1. Description: Selectivity ratio of IC50 for HIV1 integrase to IC50 for reverse transcriptase Rnase H activity.

The compound `COc1ccc(CNC(=O)c2c(O)c(=O)[nH]c3c(F)cccc23)cc1` registered an IC50 in series [1] of 74 µM. Also, in series [2], the EC50 is more than 8 µM. This compound returned a 50% cytotoxic concentration (CC50) in series [3] of 8 µM.

For the compound `COc1ccc(CNC(=O)c2c(O)c(=O)[nH]c3ccc(F)cc23)cc1`, the IC50 is 19 µM in series [1], more than 250 µM in series [4] and more than 250 µM in series [5]. Besides, the EC50 in series [2] was more than 29 µM. This compound returned a CC50 in series [3] of 29 µM.

As to `CCCCCCNC(=O)c1c(O)c(=O)[nH]c2c(F)cccc12`, in [1], the IC50 amounted to 49 µM. In addition, the EC50 in series [2] was more than 22 µM. The same compound showed a CC50 in [3] of 22 µM.

`O=C(NCc1ccc(F)cc1)c1c(O)c(=O)[nH]c2ccc(F)cc12`: the values for the concentration for half-maximal inhibition (IC50) in series [1], in series [4] and in series [5] were 22 µM, more than 250 µM and more than 250 µM, respectively. In series [2], the EC50 is more than 24 µM. Besides, the cytotoxic concentration (CC50) in series [3] was 24 µM.

On to `CCOC(=O)c1c(O)c(=O)[nH]c2ccc(Cl)cc12`, for which, in series [1], the IC50 was more than 100 µM. The Activity in series [6] was found to be 100%. Further, the concentration giving a half-maximal response (EC50) in series [2] is more than 117 µM. Besides, in [3], the CC50 amounted to 117 µM.

With `O=C(NCc1ccc(F)cc1)c1c(O)c(=O)[nH]c2ccccc12`, the IC50 in [1] was 19 µM; in series [4], more than 250 µM; in series [5], more than 250 µM. Besides, the EC50 in series [2] is more than 29 µM. Moreover, the CC50 in series [3] turned out to be 29 µM. For the same compound, the result in series [7] was Active.

`O=C(O)c1c(O)c(=O)[nH]c2c(F)cccc12` came in with an IC50 in [1] of more than 100 µM. For the same compound, the Activity in [6] was 88%. In addition, in series [2], the EC50 was more than 250 µM. Further, the 50% cytotoxic concentration (CC50) in series [3] was more than 250 µM.

`O=C(NCc1ccc(F)cc1)c1c(O)c(=O)[nH]c2c(F)cccc12` yielded an IC50 in series [1] of 75 µM. The EC50 in series [2] is more than 6.8 µM. The compound further registered a cytotoxic concentration (CC50) in series [3] of 8 µM.

On to `O=C(NCc1ccc(F)cc1)c1c(O)c(=O)[nH]c2ccc(Cl)cc12`, for which the IC50 in series [1] was 18 µM; in series [4] it was more than 250 µM; in series [5], more than 250 µM. The EC50 in series [2] is more than 28 µM. It took 28 µM to reach half-maximal cytotoxicity in series [3] (CC50). The Ratio IC50 in series [8] and in series [9] was more than 14 in each case.

For the compound `CCOC(=O)c1c(O)c(=O)[nH]c2ccc(F)cc12`, the IC50 in series [1] is more than 100 µM. The Activity in [6] was 100%. For the same compound, in series [2], the EC50 was more than 134 µM. Also, the CC50 in [3] is 134 µM.

With `CCOC(=O)c1c(O)c(=O)[nH]c2c(F)cccc12`, the IC50 in [1] is more than 100 µM. Further, in series [6], the Activity is 100%. Moreover, the EC50 in series [2] was more than 238 µM. The CC50 in series [3] was 238 µM.

As for `O=C(O)c1c(O)c(O)nc2ccccc12`, in series [1], the IC50 turned out to be 59 µM. Further, the EC50 in series [2] is more than 250 µM. The compound also had a CC50 in [3] of more than 250 µM.

In [1], `CCOC(=O)c1c(O)c(=O)[nH]c2ccc(N)cc12` had an IC50 of more than 100 µM. For the same compound, in [6], the Activity stood at 100%. Further, the concentration giving a half-maximal response (EC50) in series [2] is more than 250 µM. For the same compound, in series [3], half-maximal cytotoxicity (CC50) was put at 250 µM.

In turn, `CCOC(=O)c1c(O)c(=O)[nH]c2ccc([N+](=O)[O-])cc12` yielded an IC50 in series [1] of 64 µM. The EC50 in series [2] was more than 118 µM. Moreover, it took 118 µM to reach half-maximal cytotoxicity in series [3] (CC50).

On to `O=c1[nH]c2ccccc2cc1O`, for which the Activity in series [6] was 97%. The same compound registered a cytotoxic concentration (CC50) in series [3] of 115 µM.

The compound `O=C(O)c1c(O)c(=O)[nH]c2ccc(Cl)cc12` returned an IC50 in series [1] of more than 100 µM. Moreover, in [6], the Activity amounted to 100%. In series [2], the EC50 is more than 250 µM. In addition, the CC50 in series [3] was more than 250 µM.

In series [1], `O=C(O)c1c(O)c(=O)[nH]c2ccc([N+](=O)[O-])cc12` returned an IC50 of 97 µM. For the same compound, in [2], the EC50 is more than 250 µM. In [3], this compound had a CC50 of more than 250 µM.

On to `CCOC(=O)c1c(O)c(O)nc2ccccc12`, for which it took 16 µM to reach half-maximal inhibition in series [1] (IC50). The EC50 in series [2] is more than 210 µM. The compound further had a CC50 in series [3] of 210 µM.

Take `O=C(O)c1c(O)c(=O)[nH]c2ccc(F)cc12`: in [1], the IC50 was more than 100 µM. Also, the Activity in series [6] came to 100%. The EC50 in [2] is more than 250 µM. It took 250 µM to reach half-maximal cytotoxicity in series [3] (CC50).
